In ChEMBL document CHEMBL1127514, “Retinobenzoic acids. 6. Retinoid antagonists with a heterocyclic ring” (1994):
pEC50: −log10 of the molar value. Active and inactive are the calls of the source. The calls are words filed in the database; no cut-off is given here.

Columns and labels:
[1] = test system: HL-60; assay: The ability to induce differentiation of human promyelocytic leukemia cell line HL-60 to mature granulocytes was determined by nitro blue tetrazolium (NBT) reduction assay; assay type: functional; details: read-out: ED50 (the source's name)
Outline: (§1)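 HL-60 cells grown in RPMI1640 with 5% FCS and antibiotics were seeded at about 8×10^4 cells/mL. Compounds were added from 2 mM ethanol stocks (final ethanol below 0.5%; ethanol-only controls) and cells incubated 4 days. Percent differentiated cells was scored by NBT reduction (0.2% NBT plus TPA 200 ng/mL, 20 min, 37 °C; formazan-positive cells counted, minimum 200 cells). Assays were run at least twice, and ED50 was obtained by the van der Waerden method.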

[2] = test system: HL-60; assay: The ability to induce differentiation of human promyelocytic leukemia cell line HL-60 to mature granulocytes relative to retinoic acid was determined by nitro blue tetrazolium (NBT) reduction assay; assay type: functional
Outline: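 HL-60 cells in RPMI1640 with 5% FCS, 37 °C, 5% CO2, seeded at about 8×10^4 cells/mL. Compounds were added from 2 mM ethanol stocks (final ethanol below 0.5%) and cells incubated 4 days. NBT reduction (0.2% NBT, TPA 200 ng/mL, 20 min, 37 °C) was scored on ≥200 cells. ED50 was calculated by van der Waerden; the value is the retinoic acid ED50 divided by the compound ED50 from concurrent runs, ×100.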

[3] = test system: HL-60; assay: The ability to induce differentiation of human promyelocytic leukemia cell line HL-60 to mature granulocytes was determined by nitro blue tetrazolium (NBT) reduction assay; Inactive; assay type: functional, cell-based; outline: as §1

| Structure (SMILES) | pEC50 [1] | Relative activity [2] | ED50 [3] |
| --- | --- | --- | --- |
| CC1(C)CCC(C)(C)c2cc(NC(=O)c3ccc(C(=O)O)cc3)ccc21 [TAMIBAROTENE] | 9.10 | 350 | – |
| CC1(C)CCC(C)(C)c2cc3c(cc21)N=C(c1ccc(C(=O)O)cc1)CC(=O)N3 | – | – | inactive |
| CC1(C)CCC(C)(C)c2cc3c(cc21)nc(-c1ccc(C(=O)O)cc1)n3Cc1ccccc1 | – | – | inactive |
| CC1=C(/C=C/C(C)=C/C=C/C(C)=C/C(=O)O)C(C)(C)CCC1 [TRETINOIN] | 8.62 | 100 | – |
| CC1(C)CCC(C)(C)c2cc3c(cc21)NC(=O)CN(c1ccc(C(=O)O)cc1)C3=O | – | – | inactive |
| CC1(C)CCC(C)(C)c2cc3c(cc21)nc(-c1ccc(C(=O)O)cc1)n3-c1ccccc1 | – | – | inactive |
| CN1C(=O)CC(c2ccc(C(=O)O)cc2)=Nc2cc3c(cc21)C(C)(C)CCC3(C)C | 6.28 | 0.43 | – |
| CC1(C)CCC(C)(C)c2cc3c(cc21)Nc1ccccc1C(c1ccc(C(=O)O)cc1)N3 (stereo unspecified) | < 5.00 | < 0.01 | – |
| CN1c2cc3c(cc2N=C(c2ccc(C(=O)O)cc2)c2ccccc21)C(C)(C)CCC3(C)C | – | – | inactive |

Further lines, with some results ahead:

| pEC50 [1] | Structure (SMILES) | Relative activity [2] | ED50 [3] |
| --- | --- | --- | --- |
| 7.34 | CCn1c(-c2ccc(C(=O)O)cc2)nc2cc3c(cc21)C(C)(C)CCC3(C)C | 4.9 | – |
| < 5.00 | CC(C)n1c(-c2ccc(C(=O)O)cc2)nc2cc3c(cc21)C(C)(C)CCC3(C)C | < 0.01 | – |
| 8.47 | Cn1c(-c2ccc(C(=O)O)cc2)nc2cc3c(cc21)C(C)(C)CCC3(C)C | 65 | – |
| 6.49 | CC1(C)CCC(C)(C)c2cc3[nH]c(-c4ccc(C(=O)O)cc4)nc3cc21 | 0.7 | – |
